Data on five compounds can be found in ChEMBL document CHEMBL1138513, “Glucose promoiety enables glucose transporter mediated brain uptake of ketoprofen and indomethacin prodrugs in rats” (J Med Chem, 2009).

Data set [1] deals with T1, Solute carrier family 2, facilitated glucose transporter member 1 (Rattus norvegicus) (UniProt P11167).
T1 sequence (whole entry): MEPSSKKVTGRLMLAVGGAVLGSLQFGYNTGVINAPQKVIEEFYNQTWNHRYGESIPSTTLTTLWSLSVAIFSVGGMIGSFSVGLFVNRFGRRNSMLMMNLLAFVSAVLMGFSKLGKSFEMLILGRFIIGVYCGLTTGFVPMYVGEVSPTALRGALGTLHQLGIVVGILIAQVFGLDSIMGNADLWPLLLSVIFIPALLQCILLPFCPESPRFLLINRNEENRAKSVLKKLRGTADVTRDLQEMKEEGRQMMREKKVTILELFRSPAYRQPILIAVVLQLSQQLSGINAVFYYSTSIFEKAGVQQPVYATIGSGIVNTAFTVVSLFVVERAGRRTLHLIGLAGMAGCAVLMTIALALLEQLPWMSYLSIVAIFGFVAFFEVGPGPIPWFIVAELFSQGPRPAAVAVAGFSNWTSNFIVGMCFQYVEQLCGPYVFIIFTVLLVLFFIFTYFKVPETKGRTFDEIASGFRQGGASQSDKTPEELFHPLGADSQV
Briefly: Inhibition of GluT1-mediated [14C]D-glucose uptake in Wistar rat brain at 20 mM by perfusion technique.

Data set [2] in a line: Chemical stability in aqueous phosphate buffer at pH 7.4 assessed as half life by HPLC. It counts as physicochemical. The method, boiled down:
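Prodrug dissolved in preheated 0.16 M phosphate buffer, pH 7.4, ionic strength 0.5, held at 37 °C in a water bath. Samples taken at intervals and remaining prodrug measured by HPLC. Pseudo-first-order t1/2 taken from the slope of log remaining prodrug versus time; mean ± sd, n = 2.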

For data set [3], the system named is Brain. The data set is described as follows: (§1) Metabolic stability in rat brain homogenate assessed as half life by HPLC. It counts as ADME, tissue-based. The gist of the method: (§2)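 Prodrug incubated at 37 °C in rat brain homogenate diluted to 20% (v/v), or in liver homogenate diluted to 50% (v/v), in isotonic 0.16 M phosphate buffer, pH 7.4. Aliquots quenched with acetonitrile and centrifuged; remaining prodrug and released parent drug measured by HPLC. Pseudo-first-order t1/2 reported; mean ± sd, n = 3.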

Data set [4] deals with T1, Solute carrier family 2, facilitated glucose transporter member 1 (Rattus norvegicus). The data set is described as follows: Inhibition of GluT1-mediated [14C]D-glucose uptake in Wistar rat brain at 80 uM by perfusion technique.
Data set [5] has the same target. Briefly: (§3) Inhibition of GluT1-mediated [14C]D-glucose uptake in Wistar rat brain by perfusion technique. The method, boiled down: (§4)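 Rat brain PA product of 0.2 µCi/mL [14C]D-glucose measured by in situ perfusion with prodrug co-perfused at concentrations from 0.1 to 1000 µM or 0.01 to 80 µM. IC50 obtained by nonlinear regression; mean ± sd, n = 2.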
Data set [6] deals with T2, Solute carrier family 2, facilitated glucose transporter member 1 (Rattus norvegicus, UniProt P11167).
T2 sequence (P11167 whole entry): T1 sequence (whole entry)
The data set is described as §3. The gist of the method:
as §4

The subject of data set [7] is Brain. Briefly: Drug uptake in Wistar rat brain at 150 uM by perfusion technique. It counts as ADME, tissue-based. Particulars: in vivo. The method, boiled down:
(§5)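 In situ brain perfusion via the right common carotid artery in adult male Wistar rats (200-230 g) under ketamine/xylazine ip. Prodrug in perfusion medium with 1% DMSO, pH 7.4, perfused 60 s at 37 °C, then washed with cold (5 °C) prodrug-free medium for 30 s. Brain hemisphere analysed by HPLC; uptake in pmol/mg/min, mean ± sd, n = 3.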

Data set [8] concerns Brain. Briefly: Drug uptake in Wistar rat brain at 150 uM by perfusion technique in presence of D-glucose. Particulars: in vivo. It counts as ADME, tissue-based. The method, boiled down: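 Male Wistar rats, in situ carotid brain perfusion. Prodrug at 150 µM given for 60 s at 37 °C in perfusion medium (1% DMSO, pH 7.4) with 50 mM D-glucose added, followed by a 30 s cold prodrug-free wash. Brain prodrug measured by HPLC; uptake in pmol/mg/min, mean ± sd, n = 3.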

Data set [9] concerns Brain. The data set is described as follows: Drug uptake in Wistar rat brain at 150 uM by perfusion technique […]. Format: ADME, tissue-based. Particulars: in vivo. The gist of the method: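 Carrier-mediated uptake blocked nonspecifically by cold in male Wistar rats. Capillaries first washed 30 s with 5 °C prodrug-free medium, then perfused 60 s with 5 °C prodrug solution at 150 µM, then washed again with cold medium. Brain prodrug measured by HPLC; mean ± sd, n = 3.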

The target in data set [10] is T1, Solute carrier family 2, facilitated glucose transporter member 1 (Rattus norvegicus). The data set is described as follows: Inhibition of GluT1-mediated [14C]D-glucose uptake in Wistar rat brain at 80 uM after 30 seconds perfusion measured after drug washout from brain capillary 30 seconds before [14C]D-glucose challenge. The method, boiled down:
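Reversibility test in male Wistar rats. Brain perfused first with prodrug at 80 µM for 30 s, then with prodrug-free medium for 30 s to wash the capillaries, then with 0.2 µCi/mL [14C]D-glucose for 30 s. PA product of [14C]D-glucose then determined.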

Data set [11] in a line: as §1. It counts as ADME, tissue-based. The method, boiled down:
as §2

A short description of data set [12]: Metabolic stability in rat liver homogenate assessed as half life by HPLC. It counts as ADME, tissue-based. The gist of the method: as §2
For data set [13], the system named is Brain. Briefly: Drug uptake in Wistar rat brain at 450 uM by perfusion technique. It counts as ADME, tissue-based. The settings on record: in vivo. The method, boiled down:
as §5

The test system of data set [14] is Brain. Briefly: Drug uptake in Wistar rat brain at 1000 uM by perfusion technique. Format: ADME, tissue-based. The settings on record: in vivo. The method, boiled down:
as §5

The test system of data set [15] is Brain. Briefly: Drug uptake in Wistar rat brain at 3500 uM by perfusion technique. Format: ADME, tissue-based. Particulars: in vivo. The method, boiled down: as §5
Data set [16] has as its system Brain. Briefly: Drug uptake in Wistar rat brain at 15000 uM by perfusion technique. Particulars: in vivo. Format: ADME, tissue-based. The gist of the method:
as §5

The inhibition is the relative decrease from the control value, in per cent. In general, half-life refers to how long it takes for the measured level to halve. What is called IC50 is the concentration needed to halve the response being measured. Read a high IC50 as weaker potency in that assay.

In data set [1], `OC[C@H]1OC(O)[C@H](O)[C@@H](O)[C@@H]1O` (some centres not stated) showed an inhibition of 73.8%.
As for `COc1ccc2c(c1)c(CC(=O)OCC(=O)OC[C@H]1O[C@@H](O)[C@H](O)[C@@H](O)[C@@H]1O)c(C)n2C(=O)c1ccc(Cl)cc1`, the half-life in [2] was 3 h. Further, the Activity entry in the data set on Brain [3] is “Unstable”.
Regarding `COc1ccc2c(c1)c(CC(=O)OC[C@H]1O[C@@H](O)[C@H](O)[C@@H](O)[C@@H]1O)c(C)n2C(=O)c1ccc(Cl)cc1`, in data set [2], the half-life was 40.5 h. In data set [4], this compound showed an inhibition of 96.7%. In addition, the Activity result in data set [5] was “Dose-dependent effect”. In [6], this compound displayed an IC50 of 0.71 µM. Also, the Drug uptake in the data set on Brain [7] is reported as 1.993 pmol/mg/min; in the data set with Brain [8], 1.806 pmol/mg/min; in the data set on Brain [9], 0.599 pmol/mg/min. The compound further returned a PA in data set [10] of 0.0032 mL/s/g.
Turning to `COc1ccc2c(c1)c(CC(=O)OC(C)C(=O)OC[C@H]1O[C@@H](O)[C@H](O)[C@@H](O)[C@@H]1O)c(C)n2C(=O)c1ccc(Cl)cc1` (some centres not stated), the half-life in [2] is 9.5 h. Moreover, the Activity entry with Brain [3] was “Unstable”.
Regarding `CC(C(=O)OC[C@H]1O[C@@H](O)[C@H](O)[C@@H](O)[C@@H]1O)c1cccc(C(=O)c2ccccc2)c1` (some centres not stated), the half-life in data set [2] is 88.5 h; in [11], 0.725 h; in [12], 8.6 min. In [4], this compound gave an inhibition of 75.5%. In addition, in data set [5], the Activity result was “Dose-dependent effect”. Moreover, the IC50 in data set [6] stood at 32.9 µM. For the same compound, the Drug uptake stood at 1.33 pmol/mg/min in the data set on Brain [7]; 0.513 pmol/mg/min with Brain [8]; 0.515 pmol/mg/min with Brain [9]; 3.55 pmol/mg/min with Brain [13]; 7.78 pmol/mg/min with Brain [14]; 20.77 pmol/mg/min in the data set with Brain [15]. The compound also displayed a Drug uptake in the data set with Brain [16] of 93.21 pmol/mg/min. This compound registered a PA in data set [10] of 0.0033 mL/s/g.
